Experimental data: ChEMBL document CHEMBL1765011, “Synthesis and c-Met kinase inhibition of 3,5-disubstituted and 3,5,7-trisubstituted quinolines: identification of 3-(4-acetylpiperazin-1-yl)-5-(3-nitrobenzylamino)-7- (trifluoromethyl)quinoline as a novel anticancer agent” (J Med Chem, 2011)
Calls of active or inactive are those of the source. The rule behind the calls is not given here.

How the values were obtained:
[1] = Oral bioavailability in mouse at 20 mg/kg; format: ADME, organism-based; conditions: in vivo
BXPC-3 = assay: Antiproliferative activity against human BxPC3 cells after 72 hrs; conditions: BXPC-3, 72 h
[2] = molecular target: Proto-oncogene tyrosine-protein kinase Src (Homo sapiens, UniProt P12931); assay: Inhibition of c-Src
Summary of the method: (§1)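 ELISA on plates precoated with 20 μg/mL poly(Glu,Tyr) 4:1. Buffer: 10 μM ATP, 50 mM HEPES pH 7.4, 50 mM MgCl2, 0.5 mM MnCl2, 0.2 mM Na3VO4, 1 mM DTT, compound in 1% DMSO. Purified kinase was added and incubated 60 min at 37 °C. Phosphotyrosine was detected with PY99 then HRP anti-mouse IgG, o-phenylenediamine, A490. IC50 was taken from inhibition curves.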

[3] = Tmax in mouse at 20 mg/kg, po; format: ADME, organism-based; set-up: dose 20 mg/kg, route oral; conditions: in vivo
Ephrin type-B receptor 2 = Ephrin type-B receptor 2 (Homo sapiens, UniProt P29323); assay: Inhibition of EPH-B2; summary of the method: as §1
[4] = molecular target: Hepatocyte growth factor receptor (Mus musculus) (UniProt P16056); assay: Inhibition of TPR-c-Met phosphorylation expressed in mouse […] cells assessed as ERK1/2 phosphorylation at 0.1 to 3 uM after 4 hrs by Western blotting; format: cell-based
Summary of the method: (§2)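 Exponentially growing cells were exposed to compound for 4 h at 37 °C and lysed in SDS sample buffer. Lysates were resolved on 10% SDS-PAGE and blotted. Blots were probed for phospho- and total ERK1/2 and AKT, with GAPDH loading control, and detected by ECL.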

[5] = molecular target: T1, Hepatocyte growth factor receptor (Homo sapiens, UniProt P08581); assay: Inhibition of purified recombinant c-Met at incubated for 30 mins measured after 100 fold dilution
[6] = molecular target: T1, Hepatocyte growth factor receptor; assay: Inhibition of c-Met phosphorylation in human H1993 cells at 0.1 to 3 uM after 4 hrs by Western blotting; format: cell-based
Summary of the method: (§3)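 Exponentially growing cells were treated with compound for 4 h at 37 °C and lysed in SDS sample buffer. Lysates were run on 10% SDS-PAGE and blotted to nitrocellulose. Blots were probed for phospho-c-Met and total c-Met, with GAPDH as loading control, and detected by ECL.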

Ephrin type-A receptor 2 = Ephrin type-A receptor 2 (Homo sapiens, UniProt P29317); assay: Inhibition of EPH-A2; summary of the method: as §1
[7] = Clearance in mouse at 10 mg/kg, iv; format: ADME, organism-based; set-up: dose 10 mg/kg, route intravenous; conditions: in vivo
Summary of the method: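 Single iv dose of 10 mg/kg to mice, vehicle DMSO/Tween 80/normal saline. Clearance and half-life were derived from plasma concentration-time data. Average of three runs.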

[8] = molecular target: Hepatocyte growth factor receptor (Mus musculus) (UniProt P16056); assay: Inhibition of TPR-c-Met phosphorylation expressed in mouse […] cells assessed as AKT phosphorylation at 0.1 to 3 uM after 4 hrs by Western blotting; format: cell-based; summary of the method: as §2
Mus musculus [9] = assay: Toxicity in human U87MG cells xenografted nude mouse assessed as reduction of body weight at 100 mg/kg, ip qd for 14 days; format: organism-based, U-87MG ATCC; set-up: dose 100 mg/kg, route intraperitoneal; conditions: in vivo, 336 h
[10] = molecular target: Tyrosine-protein kinase ABL1 (Homo sapiens, UniProt P00519); assay: Inhibition of Abl; summary of the method: as §1
[11] = molecular target: Macrophage-stimulating protein receptor (Homo sapiens, UniProt Q04912); assay: Inhibition of RON; summary of the method: as §1
[12] = molecular target: T1, Hepatocyte growth factor receptor; assay: Inhibition of c-Met in human MKN45 cells assessed as ERK1/2 phosphorylation at 0.1 to 3 uM after 4 hrs by Western blotting; format: cell-based; conditions: MKN-45; summary of the method: as §2
[13] = molecular target: T1, Hepatocyte growth factor receptor; assay: Inhibition of c-Met in human MKN45 cells assessed as AKT phosphorylation at 0.1 to 3 uM after 4 hrs by Western blotting; format: cell-based; conditions: MKN-45; summary of the method: as §2
Mus musculus [14] = assay: Toxicity in mouse NIH/3T3 cells expressing TPR-Met xenografted nude mouse assessed as reduction in body weight at 100 mg/kg, ip qd for 14 days; format: organism-based, NIH3T3; set-up: dose 100 mg/kg, route intraperitoneal; conditions: in vivo, 336 h
[15] = molecular target: Hepatocyte growth factor receptor (Mus musculus) (UniProt P16056); assay: Inhibition of TPR-c-Met phosphorylation expressed in mouse BAF3 cells assessed as AKT phosphorylation at 0.1 to 3 uM after 4 hrs by Western blotting; format: cell-based; summary of the method: as §2
BaF3 = assay: Antiproliferative activity against mouse BAF3 cells expressing TPR-Met after 72 hrs in presence of IL-3; format: functional, cell-based; conditions: BaF3, 72 h
Summary of the method: (§4)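 Cells were seeded and exposed next day to a range of compound concentrations for 72 h. Proliferation was read by sulforhodamine B or MTT assay, and IC50 derived.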

[16] = molecular target: Hepatocyte growth factor receptor (Mus musculus) (UniProt P16056); assay: Inhibition of TPR-c-Met phosphorylation expressed in mouse BAF3 cells assessed as ERK1/2 phosphorylation at 0.1 to 3 uM after 4 hrs by Western blotting; format: cell-based; summary of the method: as §2
[17] = molecular target: Receptor tyrosine-protein kinase erbB-2 (Homo sapiens, UniProt P04626); assay: Inhibition of ErbB2; summary of the method: as §1
[18] = molecular target: T1, Hepatocyte growth factor receptor; assay: Inhibition of c-Met phosphorylation in human MKN45 cells at 0.1 to 3 uM after 4 hrs by Western blotting; format: cell-based; conditions: MKN-45; summary of the method: as §3
MKN-45 = assay: Antiproliferative activity against human MKN45 cells after 72 hrs; conditions: MKN-45, 72 h
SNU1 = assay: Antiproliferative activity against human SNU1 cells after 72 hrs; conditions: SNU1, 72 h
[19] = molecular target: Vascular endothelial growth factor receptor 2 (Homo sapiens, UniProt P35968); assay: Inhibition of KDR; summary of the method: as §1
[20] = molecular target: Hepatocyte growth factor receptor (Mus musculus) (UniProt P16056); assay: Inhibition of TPR-c-Met phosphorylation expressed in mouse […] cells at 0.1 to 3 uM after 4 hrs by Western blotting; format: cell-based; summary of the method: as §3
[21] = molecular target: Hepatocyte growth factor receptor (Mus musculus) (UniProt P16056); assay: Inhibition of TPR-MET autophosphorylation in mouse BaF3 cells after 4 hrs by Western blotting; format: cell-based; summary of the method: as §3
MCF7 = assay: Antiproliferative activity against human MCF7 cells after 72 hrs; conditions: MCF7, 72 h
[22] = molecular target: T1, Hepatocyte growth factor receptor; assay: Inhibition of c-Met phosphorylation in human H1993 cells at 0.5 uM after 4 hrs by Western blotting; format: cell-based; summary of the method: as §3
[23] = molecular target: Platelet-derived growth factor receptor alpha (Homo sapiens, UniProt P16234); assay: Inhibition of PDGFRalpha; summary of the method: as §1
NCI-H1993 = assay: Antiproliferative activity against human NCI-H1993 cells after 72 hrs; conditions: NCI-H1993, 72 h
NCI-H441 = assay: Antiproliferative activity against human NCI-H441 cells after 72 hrs; conditions: NCI-H441, 72 h
[24] = molecular target: T1, Hepatocyte growth factor receptor; assay: Inhibition of c-Met in human H1993 cells assessed as AKT phosphorylation at 0.1 to 3 uM after 4 hrs by Western blotting; format: cell-based; summary of the method: as §2
NIH3T3 = assay: Antiproliferative activity against mouse NIH/3T3 cells after 72 hrs; format: functional, cell-based; conditions: NIH3T3, 72 h; summary of the method: as §4
[25] = molecular target: Hepatocyte growth factor receptor (Mus musculus) (UniProt P16056); assay: Inhibition of TPR-c-Met phosphorylation expressed in mouse BAF3 cells at 0.1 to 3 uM after 4 hrs by Western blotting; format: cell-based; summary of the method: as §3
[26] = molecular target: Fibroblast growth factor receptor 1 (Homo sapiens, UniProt P11362); assay: Inhibition of FGFR1

Chain of Hepatocyte growth factor receptor (Mus musculus) (P16056 whole entry): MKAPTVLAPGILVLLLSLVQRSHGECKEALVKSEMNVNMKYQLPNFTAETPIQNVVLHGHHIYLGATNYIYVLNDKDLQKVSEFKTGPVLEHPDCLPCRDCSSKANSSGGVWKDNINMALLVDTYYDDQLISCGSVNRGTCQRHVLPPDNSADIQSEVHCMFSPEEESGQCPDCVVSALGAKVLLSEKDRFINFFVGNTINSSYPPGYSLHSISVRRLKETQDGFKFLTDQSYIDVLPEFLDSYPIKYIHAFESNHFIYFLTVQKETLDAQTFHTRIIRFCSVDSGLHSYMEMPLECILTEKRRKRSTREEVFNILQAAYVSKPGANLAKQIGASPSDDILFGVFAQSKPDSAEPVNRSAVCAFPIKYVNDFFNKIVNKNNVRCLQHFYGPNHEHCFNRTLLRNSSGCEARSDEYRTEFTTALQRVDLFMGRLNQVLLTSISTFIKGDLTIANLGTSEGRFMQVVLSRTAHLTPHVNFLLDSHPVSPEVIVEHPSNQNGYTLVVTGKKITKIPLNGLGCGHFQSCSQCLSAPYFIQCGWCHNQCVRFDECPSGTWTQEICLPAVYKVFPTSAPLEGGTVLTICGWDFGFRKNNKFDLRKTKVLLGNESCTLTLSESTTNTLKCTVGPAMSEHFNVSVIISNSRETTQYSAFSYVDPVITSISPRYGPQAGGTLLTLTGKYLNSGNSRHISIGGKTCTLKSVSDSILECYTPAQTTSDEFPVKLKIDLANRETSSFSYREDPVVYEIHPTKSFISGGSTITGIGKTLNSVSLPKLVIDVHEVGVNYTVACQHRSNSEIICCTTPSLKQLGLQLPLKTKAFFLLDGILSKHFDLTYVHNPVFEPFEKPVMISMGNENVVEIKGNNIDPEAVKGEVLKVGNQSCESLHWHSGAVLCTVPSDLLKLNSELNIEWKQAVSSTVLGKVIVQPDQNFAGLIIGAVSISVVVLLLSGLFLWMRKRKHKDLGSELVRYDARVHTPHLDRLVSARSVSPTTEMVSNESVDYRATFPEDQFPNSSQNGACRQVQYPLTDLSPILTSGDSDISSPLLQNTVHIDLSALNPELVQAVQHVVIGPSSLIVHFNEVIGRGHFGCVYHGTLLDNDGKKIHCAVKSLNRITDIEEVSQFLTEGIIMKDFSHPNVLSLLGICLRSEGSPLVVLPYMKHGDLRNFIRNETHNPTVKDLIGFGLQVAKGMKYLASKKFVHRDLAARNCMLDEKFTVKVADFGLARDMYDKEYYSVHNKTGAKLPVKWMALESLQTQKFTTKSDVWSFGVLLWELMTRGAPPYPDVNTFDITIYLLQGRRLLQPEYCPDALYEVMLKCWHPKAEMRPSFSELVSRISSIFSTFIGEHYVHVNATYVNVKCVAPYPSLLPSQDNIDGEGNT
T1 sequence (P08581 whole entry): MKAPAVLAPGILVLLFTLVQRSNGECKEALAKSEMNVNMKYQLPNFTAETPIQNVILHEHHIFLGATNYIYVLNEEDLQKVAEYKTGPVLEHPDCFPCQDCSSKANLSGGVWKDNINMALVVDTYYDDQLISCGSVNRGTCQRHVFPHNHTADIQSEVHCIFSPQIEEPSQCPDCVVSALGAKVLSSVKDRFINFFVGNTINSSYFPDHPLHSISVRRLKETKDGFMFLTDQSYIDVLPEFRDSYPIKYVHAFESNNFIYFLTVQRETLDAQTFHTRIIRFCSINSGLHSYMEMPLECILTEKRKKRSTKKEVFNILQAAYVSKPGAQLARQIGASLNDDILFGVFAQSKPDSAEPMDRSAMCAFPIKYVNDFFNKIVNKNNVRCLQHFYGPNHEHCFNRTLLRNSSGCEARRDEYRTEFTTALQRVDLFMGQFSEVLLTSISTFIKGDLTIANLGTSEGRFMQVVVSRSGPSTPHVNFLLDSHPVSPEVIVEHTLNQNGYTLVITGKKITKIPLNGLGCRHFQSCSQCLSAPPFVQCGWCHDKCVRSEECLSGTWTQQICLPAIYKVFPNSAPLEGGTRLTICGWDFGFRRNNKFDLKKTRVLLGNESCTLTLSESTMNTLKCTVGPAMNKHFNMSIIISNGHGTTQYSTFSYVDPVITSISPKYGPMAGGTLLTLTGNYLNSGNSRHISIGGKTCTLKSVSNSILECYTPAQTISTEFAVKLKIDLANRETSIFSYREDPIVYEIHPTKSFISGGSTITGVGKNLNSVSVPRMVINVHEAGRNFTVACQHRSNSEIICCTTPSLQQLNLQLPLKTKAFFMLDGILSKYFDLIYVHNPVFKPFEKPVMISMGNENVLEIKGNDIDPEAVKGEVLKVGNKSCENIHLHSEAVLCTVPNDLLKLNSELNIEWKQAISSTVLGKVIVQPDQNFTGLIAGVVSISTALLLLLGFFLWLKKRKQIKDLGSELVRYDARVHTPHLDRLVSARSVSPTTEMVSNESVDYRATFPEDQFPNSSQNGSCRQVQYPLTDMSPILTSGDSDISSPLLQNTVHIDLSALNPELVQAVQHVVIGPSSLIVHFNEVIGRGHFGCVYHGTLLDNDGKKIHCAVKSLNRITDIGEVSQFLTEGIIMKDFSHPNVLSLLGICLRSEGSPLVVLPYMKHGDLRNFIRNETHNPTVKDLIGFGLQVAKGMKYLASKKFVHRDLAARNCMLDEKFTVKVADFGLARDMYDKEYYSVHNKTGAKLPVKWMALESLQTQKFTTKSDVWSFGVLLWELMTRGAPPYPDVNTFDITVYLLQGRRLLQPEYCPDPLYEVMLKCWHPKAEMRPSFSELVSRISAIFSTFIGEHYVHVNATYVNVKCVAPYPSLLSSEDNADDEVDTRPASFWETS
Chain of Platelet-derived growth factor receptor alpha (P16234 whole entry): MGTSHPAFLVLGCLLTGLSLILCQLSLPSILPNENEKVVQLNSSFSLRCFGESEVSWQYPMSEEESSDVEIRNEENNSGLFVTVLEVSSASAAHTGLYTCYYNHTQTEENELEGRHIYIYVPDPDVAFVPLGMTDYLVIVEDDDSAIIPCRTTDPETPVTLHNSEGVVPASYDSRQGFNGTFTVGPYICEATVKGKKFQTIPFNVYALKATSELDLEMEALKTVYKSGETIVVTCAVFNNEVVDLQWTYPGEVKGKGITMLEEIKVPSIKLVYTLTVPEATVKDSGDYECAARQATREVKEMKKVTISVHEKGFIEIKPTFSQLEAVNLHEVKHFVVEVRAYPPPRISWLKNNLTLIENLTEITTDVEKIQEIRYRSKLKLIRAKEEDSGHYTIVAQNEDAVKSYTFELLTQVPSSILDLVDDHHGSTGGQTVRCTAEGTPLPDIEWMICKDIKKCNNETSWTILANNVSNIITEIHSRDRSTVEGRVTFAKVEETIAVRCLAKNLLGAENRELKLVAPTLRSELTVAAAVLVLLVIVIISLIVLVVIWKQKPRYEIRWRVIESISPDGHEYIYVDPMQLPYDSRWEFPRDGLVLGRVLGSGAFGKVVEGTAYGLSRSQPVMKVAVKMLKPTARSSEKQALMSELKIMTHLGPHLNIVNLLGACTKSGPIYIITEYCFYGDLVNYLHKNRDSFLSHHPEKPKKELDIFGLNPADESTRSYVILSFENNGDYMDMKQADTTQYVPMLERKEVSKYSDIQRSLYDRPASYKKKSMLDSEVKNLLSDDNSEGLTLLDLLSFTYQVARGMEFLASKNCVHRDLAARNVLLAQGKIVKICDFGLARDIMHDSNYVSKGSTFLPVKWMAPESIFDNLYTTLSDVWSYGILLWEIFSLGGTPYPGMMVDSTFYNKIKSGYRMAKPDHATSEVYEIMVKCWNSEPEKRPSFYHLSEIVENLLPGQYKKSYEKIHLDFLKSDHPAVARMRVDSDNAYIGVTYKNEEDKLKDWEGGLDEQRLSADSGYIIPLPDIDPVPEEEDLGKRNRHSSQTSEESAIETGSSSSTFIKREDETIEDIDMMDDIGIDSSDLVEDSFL
Chain of Receptor tyrosine-protein kinase erbB-2 (P04626 whole entry): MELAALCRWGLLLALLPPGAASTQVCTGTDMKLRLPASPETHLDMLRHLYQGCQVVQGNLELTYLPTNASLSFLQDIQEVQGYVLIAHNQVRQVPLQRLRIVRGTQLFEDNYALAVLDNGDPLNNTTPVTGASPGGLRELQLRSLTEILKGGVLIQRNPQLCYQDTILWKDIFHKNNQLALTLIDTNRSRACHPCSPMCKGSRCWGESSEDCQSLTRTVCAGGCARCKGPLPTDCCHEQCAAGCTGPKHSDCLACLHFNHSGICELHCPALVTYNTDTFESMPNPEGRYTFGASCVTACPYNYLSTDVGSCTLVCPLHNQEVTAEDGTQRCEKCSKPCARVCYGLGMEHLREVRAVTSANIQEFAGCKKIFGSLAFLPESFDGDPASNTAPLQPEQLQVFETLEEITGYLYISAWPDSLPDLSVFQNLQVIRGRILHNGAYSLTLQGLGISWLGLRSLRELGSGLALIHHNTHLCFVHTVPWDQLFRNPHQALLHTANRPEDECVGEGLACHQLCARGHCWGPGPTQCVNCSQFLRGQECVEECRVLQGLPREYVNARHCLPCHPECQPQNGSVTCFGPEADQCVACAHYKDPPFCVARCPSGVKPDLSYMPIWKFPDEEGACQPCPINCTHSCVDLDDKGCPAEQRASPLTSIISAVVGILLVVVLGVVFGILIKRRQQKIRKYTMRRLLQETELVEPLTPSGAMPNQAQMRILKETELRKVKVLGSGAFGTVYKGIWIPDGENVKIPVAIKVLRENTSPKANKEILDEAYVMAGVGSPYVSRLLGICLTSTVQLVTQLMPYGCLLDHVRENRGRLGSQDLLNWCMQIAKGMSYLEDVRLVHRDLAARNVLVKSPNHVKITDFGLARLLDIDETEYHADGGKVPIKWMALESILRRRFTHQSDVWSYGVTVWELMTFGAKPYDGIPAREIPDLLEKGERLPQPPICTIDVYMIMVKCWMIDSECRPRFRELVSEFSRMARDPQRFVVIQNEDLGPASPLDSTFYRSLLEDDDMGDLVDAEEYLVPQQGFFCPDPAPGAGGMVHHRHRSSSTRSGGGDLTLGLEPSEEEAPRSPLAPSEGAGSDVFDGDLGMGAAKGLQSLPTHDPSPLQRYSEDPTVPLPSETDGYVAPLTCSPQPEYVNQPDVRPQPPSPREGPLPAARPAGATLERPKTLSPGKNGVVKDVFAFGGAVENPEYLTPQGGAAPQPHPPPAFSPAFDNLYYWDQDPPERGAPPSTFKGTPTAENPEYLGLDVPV

CC(=O)N1CCN(c2cnc3cc(C(F)(F)F)cc(NCc4cccc([N+](=O)[O-])c4)c3c2)CC1
bioavailability [1]: 37.5% | IC50 (BXPC-3): 46 µM | IC50 [2]: > 10 µM | Tmax [3]: 3 h | IC50 (Ephrin type-B receptor 2): > 10 µM | inhibition [4]: Active | inhibition [5]: inactive | inhibition [6]: Active | IC50 (Ephrin type-A receptor 2): > 10 µM | clearance [7]: 59.8 mL/min/kg | inhibition [8]: Active | Activity (Mus musculus [9]): Non-toxic | IC50 [10]: > 10 µM | IC50 [11]: > 10 µM | inhibition [12]: Active | inhibition [13]: Active | Activity (Mus musculus [14]): Non-toxic | inhibition [15]: Active | IC50 (BaF3): 12.2 µM | inhibition [16]: Active | IC50 [17]: > 10 µM | inhibition [18]: Active | IC50 (MKN-45): 1 µM | IC50 (SNU1): ≥ 50 µM | IC50 [19]: > 10 µM | inhibition [20]: Active | inhibition [21]: Dose-dependent effect | IC50 (MCF7): 16 µM | inhibition [22]: Active | IC50 [23]: > 10 µM | IC50 (NCI-H1993): 5.3 µM | IC50 (NCI-H441): ≥ 50 µM | inhibition [24]: Active | IC50 (NIH3T3): ≥ 50 µM | inhibition [25]: Active | IC50 [26]: > 10 µM
